Measurements from ChEMBL document CHEMBL4732060, “Cytotoxic triterpenoid-safirinium conjugates target the endoplasmic reticulum” (Eur J Med Chem, 2021).

Tests used:
[1] = Drug uptake in endoplasmic reticulum of human A-375 cells at 5.4 uM measured after 12 hrs by ER-tracker based fluorescence imaging analysis; assay type: ADME, subcellular; conditions: a-375, 12 h
In short: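 Living A375 cells were incubated with compound for 12 h, co-stained with ER-Tracker, and imaged by fluorescence microscopy. Compound, tracker and merged channels were compared for localisation in the endoplasmic reticulum.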

[2] = system: HT-29; assay: Cytotoxicity against human HT-29 cells assessed as reduction in cell viability measured after 72 hrs by SRB assay; assay type: functional, cell-based; conditions: HT-29, 72 h
[3] = Drug uptake in Mitochondria of human A-375 cells at 5.4 uM measured after 12 hrs by Mito-tracker based fluorescence imaging analysis; assay type: ADME; conditions: a-375, 12 h
[4] = system: A-375; assay: Cytotoxicity against human A-375 cells assessed as reduction in cell viability measured after 72 hrs by SRB assay; assay type: functional, cell-based; conditions: A-375, 72 h
[5] = system: FaDu; assay: Cytotoxicity against human FaDu cells assessed as reduction in cell viability measured after 72 hrs by SRB assay; assay type: functional, cell-based
[6] = system: HEK293; assay: Cytotoxicity against human HEK293 cells assessed as reduction in cell viability measured after 72 hrs by SRB assay; assay type: ADME, cell-based; conditions: HEK293, 72 h
[7] = system: A2780; assay: Cytotoxicity against human A2780 cells assessed as reduction in cell viability measured after 72 hrs by SRB assay; assay type: functional, cell-based; conditions: A2780, 72 h
[8] = system: NIH3T3; assay: Cytotoxicity against mouse NIH3T3 cells assessed as reduction in cell viability measured after 72 hrs by SRB assay; assay type: cell-based; conditions: NIH3T3, 72 h
In short: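 Sulforhodamine B assay on human tumour lines A375 (epithelial melanoma), HT29 (colorectal adenocarcinoma), MCF-7 (breast adenocarcinoma), A2780 (ovarian carcinoma) and FaDu (squamous cell carcinoma). Non-malignant NIH 3T3 (mouse fibroblasts) and HEK293 (human embryonic kidney) cells were also tested. EC50 values are given as mean ± standard mean error.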

[9] = system: MCF7; assay: Cytotoxicity against human MCF7 cells assessed as reduction in cell viability measured after 72 hrs by SRB assay; assay type: functional, cell-based; conditions: MCF7, 72 h

| Structure (SMILES) | Drug uptake [1] | EC50 [2] [µM] | Drug uptake [3] | EC50 [4] [µM] | EC50 [5] [µM] | EC50 [6] [µM] | EC50 [7] [µM] | EC50 [8] [µM] | EC50 [9] [µM] |
| --- | --- | --- | --- | --- | --- | --- | --- | --- | --- |
| C=C(C)[C@@H]1CC[C@]2(C(=O)N3CCN(C(=O)C4=C(C)C=C(C)N5C[N+](CCCCCC)(CCCCCC)N=C45)CC3)CC[C@]3(C)[C@H](CC[C@@H]4[C@@]5(C)CC[C@H](OC(C)=O)C(C)(C)[C@@H]5CC[C@]43C)[C@@H]12.[Cl-] | Active | 7.5 | Not Active | 5.4 | 6 | 3 | 4.6 | 6.6 | 4.9 |
| C=C(C)[C@@H]1CC[C@]2(C(=O)N3CCN(C(=O)C4=Cc5ccccc5N5C[N+](CC)(CC)N=C45)CC3)CC[C@]3(C)C(=CC[C@@H]4[C@@]5(C)CC[C@H](OC(C)=O)C(C)(C)[C@@H]5CC[C@]43C)[C@H]12 |  | 27 |  | 20.8 | 28.2 | 16.5 | 14.1 | > 30 | 18.1 |
